Test results as given in ChEMBL document CHEMBL4513216, “Probing the Open Global Health Chemical Diversity Library for Multistage-Active Starting Points for Next-Generation Antimalarials” (ACS Infect Dis, 2020).

Test: Toxicity liver stage against HepG2, at 10uM
Format: cell-based
Parameters: test concentration 10 uM, cell line HepG2-A16-CD81EGFP
Conditions: human, HepG2-A16-CD81EGFP cells; read-out: INHIBITION
How it was run: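 Uninfected HepG2-A16-CD81EGFP cells, 3 × 10^3 per well, 1536-well, plated on prespotted compound at 10 μM final, parasite-free screening media added to match infected plates; puromycin 10 μM positive, DMSO 0.5% negative; run in parallel with 48 h PbLuc assay at 37 °C, 5% CO2; viability by CellTiter-Glo luminescence, normalized to controls.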

Structure (SMILES) | cytotoxicity at 10 µM [%]
Cc1ccc(C(=O)Nc2ccccc2F)n1C | 0.339
CC(=O)NC[C@H]1C[C@@H]2CCN1C[C@@H]2c1cc(-c2cccs2)nn1C | -7.99
CC(=O)N1N=C(c2ccccc2)OC1C(=O)NCCc1ccc(C)cc1 (centres undefined) | 0.0915
CC(=O)N1N=C(c2ccccc2)OC1C(=O)NCCc1ccc(Cl)cc1 (centres undefined) | 3.68
O=C(c1cc(=O)c(OCc2ccccc2F)co1)N1CCCC1 | -0.321
O=C(c1ccccn1)N1CC(S(=O)(=O)c2ccc(Cl)cc2)C1 | -12
Cc1ccc(S(=O)(=O)Nc2cnn(C3CCOCC3)c2)cc1C | 13.5
O=C(NC1CC1)N1CCCC2(CCNC2=O)C1 (centres undefined) | 3
Cn1ccc(C(=O)N2CCCCC23CC(=O)N(Cc2ccccc2)C3)n1 (centres undefined) | 3.64
CC[C@@H]1N(Cc2cc(OC)cc(OC)c2)CCC[C@]12CCC(=O)N2C | 11.8
Cc1cnc(N2C[C@@H]3[C@@H](C(=O)NC(C)C)CCS(=O)(=O)[C@@H]3C2)nc1 | -130
O=C(C1CCSCC1)N1CCC2(CC1)COC(COCC1CC1)C2 (centres undefined) | 2.56
Cc1nc(N2CCOCC2)nc2c1COCC21CCN(CC(C)C)C1 (centres undefined) | -128
CN(C)C(=O)c1n[nH]c2c1CCN(Cc1nccs1)C2 | -139
O=C(COC[C@@H]1CC[C@H]2[C@H](CCN2Cc2ccco2)O1)N1CCCC1 | -161
O=C1CC(c2ccc(C(=O)O)cc2)c2ncn(-c3ccccc3F)c2N1 (centres undefined) | -3.51
O=C(Cc1cccs1)N1C[C@@H]2COC[C@]2(COc2cccnc2)C1 | -21.1
CCCc1nnsc1C(=O)N1CCCC1(C)C(=O)N1CCOCC1 (centres undefined) | 12
CC1CCc2nn(CCNC(=O)c3cccs3)c(=O)cc2C1 (centres undefined) | 17
Cn1cncc1CN1CCOC(Cc2ccccc2)C1 (centres undefined) | 9.43
CNc1ncc(CN(C)C2CCN(C(C)C)CC2)cn1 | -3.14
CN(C)Cc1cnn(-c2ccccc2C(=O)N(C)Cc2ccccc2)c1 | -6.54

Structure (SMILES) | cytotoxicity at 10 µM [%]
COc1ccc(CN(C)[C@@H]2CN(C(=O)c3ccnn3C)C[C@H]2O)cc1 | -13.5
Cc1ccc(C)c(C(O)Cn2cc(Cl)c(=O)[nH]c2=O)c1 (centres undefined) | -6.81
CCCn1nc(C(=O)NC2(c3ccc(Cl)cc3)CCCC2)ccc1=O | 9.46
COC(C)c1cccc(NCc2cccc(O)c2)c1 (centres undefined) | -0.334
COc1ccccc1C(C)(C)NC(=O)c1cc(NC(C)=O)ccc1F | -137
Cn1cccc1C(=O)COc1ccc(S(N)(=O)=O)cc1 | 12.4
COc1cc(Br)c(CNc2ccn(CCC(N)=O)n2)cc1OC | -2.87
Cc1nc2n(n1)CC(NCc1ccc(Cl)c3cccnc13)CC2 (centres undefined) | -8.81
CCCNC1(c2ccc(Cl)cc2)CCOCC1 | -0.0529
CN(CCCNC(=O)c1ccccc1OCC(N)=O)CC(F)(F)F | -7.53
CC(C)(C)n1ncc2c(=O)[nH]c(N3CCN(CC(F)F)CC3)nc21 | -7.8
COc1ccc(C)cc1CC(=O)Nc1cc(C)n[nH]1 | 0.503
O=C(CNC(=O)C1CCCC1)NCc1cnn(-c2ccc(F)cc2F)c1 | 8.21
O=C(NCC(O)c1ccc(F)cc1F)c1cccc(F)c1 (centres undefined) | 7.43
NC(=O)C1CCN(CC(=O)NCCc2c(F)cccc2F)CC1 | -7.14
NC(=O)N1CCCN(CC(=O)NCCc2c(F)cccc2F)CC1 | -5.15
O=C(NCC(F)(F)F)C1CCCN(Cc2ccno2)C1 (centres undefined) | -4.13
CCc1cnc(CN(C)C(=O)NC2CCN(c3ccccc3)C2)s1 (centres undefined) | -2.12
NC(=O)COc1ccc(C(=O)NCCc2ccco2)cc1 | 10.1
CCOC(=O)N1CCN(C(=O)c2cc(-c3ccccc3F)on2)CC1 | 1.14
NC(=O)C1CCN(C(=O)CCCc2ccc(Cl)c(Cl)c2)CC1 | 5.34
CC(C)Cc1nnc(NCc2ccsc2)o1 | -0.699

Structure (SMILES) | cytotoxicity at 10 µM [%]
CC(C)(C)c1nccc(N2CCN(C3CCS(=O)(=O)C3)CC2)n1 (centres undefined) | 1.05
CS(=O)(=O)CCC(=O)NC1CC(c2ccccc2Cl)C1 (centres undefined) | -4.19
COc1cccc(CN(C(=O)NC2CC2)C2CCC(O)CC2)c1 (centres undefined) | 6.8
CN(C(=O)Nc1cccc(C#N)c1)C1CCN(c2ccccn2)CC1 | 1.66
CN(CCOc1cccc(Cl)c1)Cc1nnc(C(C)(C)C)o1 | 8.65
Brc1ccc(NCc2ccc(Cn3ccnc3)cc2)nc1 | 21.8
Cn1ccnc1COc1ccc(CSc2nncn2C2CC2)cc1 | 3.67
COc1cccc(N2CCC(CNC(=O)N(C)Cc3ccco3)C2)c1 (centres undefined) | -130
O=C1C(Sc2nc(=O)ccn2C2CC2)CCN1c1ccccc1 (centres undefined) | 1.27
CCOCCN1CCN(CC(O)c2ccc(C)c(C)c2)CC1 (centres undefined) | -6.33
COCCNC(=O)Cn1cc(NC(=O)c2ccc(C(C)(C)C)cc2)cn1 | -9.94
O=C(Nc1ccc(-n2cncn2)c(F)c1)C1CCN(C(=O)C2CC2)CC1 | -2.83
Cc1ccc(C(=O)NCCCC2(C3OCCO3)CCOCC2)cc1C | 1.48
C[C@@H]1CN(C(=O)c2ccc(Br)cc2F)CC(C(N)=O)O1 (some centres undefined) | -2.74
Cc1c(C(=O)NCC(C)(C)S(C)(=O)=O)cccc1-c1ccccn1 | 2.07
CCOc1ccnc(N2CCN(C(=O)CCc3cnn(C)c3)CC2)n1 | 7.58
Cc1csc(CNC(=O)Nc2ccc3c(c2)OCO3)n1 | -15.7
NC(=O)CN(C(=O)c1cccc(C(F)(F)F)c1)C1CCCC1 | -0.296
COc1ccc(OC)c(CN(C)c2ncc(S(N)(=O)=O)s2)c1 | 5.8
O=C(Nc1nccs1)N1CCCC(N2CCNC2=O)C1 (centres undefined) | -20.7
CC(C)c1cc(C(=O)NCCn2nnc3ccccc32)no1 | -1.95
CCOC(=O)c1n[nH]cc1CN1CCOC(Cc2ccccc2)C1 (centres undefined) | -5.35

Structure (SMILES) | cytotoxicity at 10 µM [%]
NC(=O)CN1CCC(C(=O)NCCc2nc(-c3ccccc3)cs2)CC1 | -7.85
CN(C)C(=O)CCN1CC(c2ccccc2)(c2ccccc2)CCC1=O | 0.284
O=C(Cc1ccc2c(c1)OCO2)N[C@@H]1CCNC[C@H]1O | 0.635
O=C(O)CSc1nnc(-c2ccn[nH]2)n1-c1ccccc1Cl | 0.276
CCCn1cnnc1CNC(=O)CC1C(=O)NCCN1CC(C)(C)C (centres undefined) | -0.798
CCCS(=O)(=O)c1ncc(CN2CCC(C)CC2)n1CC1CCCO1 (centres undefined) | -5.12
O=C(Nc1cccc2ccccc12)N1CCC(N2CCSCC2)CC1 | -1.86
Cc1c[nH]c(CN(C)C(=O)C(C)(C)NC(=O)c2cccs2)n1 | 3.08
CCc1cc(C(=O)N2CCC3(CCCN(CC4CC4)C3=O)C2)cs1 (centres undefined) | -164
COCCN1CCCC2(CCN(c3nccnc3N(C)C)C2)C1=O (centres undefined) | -0.525
O=C(NCc1nc[nH]n1)c1cc(COc2cccc(C(F)(F)F)c2)[nH]n1 | -3.26
O=C(NCCc1csc(-c2ncccn2)n1)c1cnn2c1CCCC2 | -3.88
CCc1ccc2nc(C)cc(C(=O)NC3CCC(=O)N(C)C3)c2c1 (centres undefined) | -5.85
c1coc(-c2nc3c(c(N4CCCN5CCC[C@H]5C4)n2)CCNCC3)c1 | -9.88
COc1cccc2c1OCC(CNC(=O)CSc1ccccn1)C2 (centres undefined) | -135
CN1CCc2[nH]cnc2C12CCN(C(=O)c1noc3c1CCCC3)CC2 | 8.71
CC(COc1ccccc1)NCc1nc(-c2cccnc2)no1 (centres undefined) | -14.1
Cc1ccc(NC2CCN(C(=O)c3sccc3C3CC3)CC2)nn1 | -4.51
NC(=O)c1cc(C2CCCN(C(=O)CCc3ccncc3)C2)n[nH]1 (centres undefined) | -8.99
CC(=O)NCc1ccc(C(=O)N2CCCC2c2c(C)nn(C)c2C)o1 (centres undefined) | -11.3
Cc1ccc(CC(=O)N2CCN(CC(C)O)CC2)cn1 (centres undefined) | -2.37
Cc1ccccc1C1CCCN1Cc1nc2c(cnn2C)c(=O)[nH]1 (centres undefined) | -12

Structure (SMILES) | cytotoxicity at 10 µM [%]
c1cncc(-c2noc(CN3CCCC(Cn4cncn4)C3)n2)c1 (centres undefined) | -2.18
Cn1c(NCC(O)c2ccc(F)c(F)c2)c(C#N)c(=O)n(C)c1=O (centres undefined) | -19.9
CNC(=O)CN1CCC(NC(=O)Cc2ccc3c(c2)OCCO3)CC1 | -18.3
Cc1cc(C)n(CC2CCCN2C(=O)c2ccc3nncn3c2)n1 (centres undefined) | 2.01
Cc1cccc(C)c1OCC(=O)N1CCOCC1c1ncon1 (centres undefined) | -17
CC(c1nc(C2CC2)no1)N1CCN(Cc2nnc(C3CC3)o2)CC1 (centres undefined) | 7.7
CC(C)C(=O)NCc1ccc(N(C)C)cc1 | -18.1
CC(C)c1nc(CN2CCN(Cc3ccccn3)CC2)cs1 | -4.41
Cc1nc2ccccc2nc1CN1CCCC(Cn2cncn2)C1 (centres undefined) | -4.57
CNS(=O)(=O)c1cccc(CNC(=O)NCC2CCOC2)c1 (centres undefined) | -9.97
CCCc1cc(C(=O)NCCn2nc3ccccn3c2=O)[nH]n1 | -3.56
CCOc1cccc(NS(=O)(=O)c2cc(C(=O)O)cs2)c1 | -4.41
CC(C)N(C)[C@@H]1CCN(c2ncccn2)[C@H]1Cc1ccncc1 | -3.42
COc1cc(CNCC(O)c2ccccc2)cc2c1OCO2 (centres undefined) | -13
O=C1[C@H]2CN(Cc3ccccc3)C[C@H]2CN1CCN1CCCC1 | -3.84
CS(=O)(=O)NC[C@@H]1OC[C@H]2CN(Cc3ccccc3)CC[C@H]21 | 4.82
NCC1(c2cccc(Br)c2)CCOCC1 | -8.45
O=c1c(=CS(=O)(=O)Nc2ccc(Cl)cc2)[nH]c(=O)n2cccc12 | -7.67
Cc1ccc(NS(=O)(=O)C=c2[nH]c(=O)n3cccc3c2=O)cc1 | -10.7
CC(=O)c1ccc(C(=O)N2C[C@H]3CC[C@@H](C2)N(Cc2ccccc2)C3)s1 | -13.3
Cc1cnc(C(=O)N2C[C@@H]3CC[C@H]2CN(c2cnccn2)C3)cn1 | 10.1
